From ChEMBL document CHEMBL2331279, “Rational design and synthesis of 4-substituted 2-pyridin-2-ylamides with inhibitory effects on SH2 domain-containing inositol 5'-phosphatase 2 (SHIP2)” (Eur J Med Chem, 2013)
The source made the active and inactive calls. The rule behind the calls is not given here.

Key:
Mus musculus [1] = test: Toxicity in db/db mouse assessed as food intake at 300 mg/kg, po bid for 12 to 13 days measured on day 10 (reference value: 6.06 +/-0.36 gms/day); format: organism-based; design: dose 300 mg/kg, route oral; conditions: in vivo
Mus musculus [2] = test: Antidiabetic activity in db/db mouse assessed as decrease in HOMA-R index of insulin resistance at 300 mg/kg, po bid for 12 to 13 days; format: functional, organism-based; design: dose 300 mg/kg
Mus musculus [3] = test: Toxicity in db/db mouse assessed as body weight at 300 mg/kg, po bid for 12 to 13 days measured on day 10 (reference value: 39.2 +/-0.6 gms); format: organism-based; design: dose 300 mg/kg, route oral; conditions: in vivo
Mus musculus [4] = test: Toxicity in db/db mouse assessed as epididymal white adipose tissue weight at 300 mg/kg, po bid for 12 to 13 days measured on day 12 to 13 (reference value: 1.82 +/-0.1 gms); format: organism-based; design: dose 300 mg/kg, route oral; conditions: in vivo
[5] = molecular target: T1, Phosphatidylinositol 3,4,5-trisphosphate 5-phosphatase 2 (Rattus norvegicus) (UniProt Q9WVR3); test: Inhibition of SHIP2 in TNF alpha-treated Sprague-Dawley rat cortical neuron assessed as potentiation of insulin-stimulated Akt phosphorylation at Thr308 at 10 uM treated for 15 mins after TNF alpha challenge for 3 days and prior to insulin stimulation measured after 5 mins by Western blot analysis relative to untreated control
T1 sequence (whole entry): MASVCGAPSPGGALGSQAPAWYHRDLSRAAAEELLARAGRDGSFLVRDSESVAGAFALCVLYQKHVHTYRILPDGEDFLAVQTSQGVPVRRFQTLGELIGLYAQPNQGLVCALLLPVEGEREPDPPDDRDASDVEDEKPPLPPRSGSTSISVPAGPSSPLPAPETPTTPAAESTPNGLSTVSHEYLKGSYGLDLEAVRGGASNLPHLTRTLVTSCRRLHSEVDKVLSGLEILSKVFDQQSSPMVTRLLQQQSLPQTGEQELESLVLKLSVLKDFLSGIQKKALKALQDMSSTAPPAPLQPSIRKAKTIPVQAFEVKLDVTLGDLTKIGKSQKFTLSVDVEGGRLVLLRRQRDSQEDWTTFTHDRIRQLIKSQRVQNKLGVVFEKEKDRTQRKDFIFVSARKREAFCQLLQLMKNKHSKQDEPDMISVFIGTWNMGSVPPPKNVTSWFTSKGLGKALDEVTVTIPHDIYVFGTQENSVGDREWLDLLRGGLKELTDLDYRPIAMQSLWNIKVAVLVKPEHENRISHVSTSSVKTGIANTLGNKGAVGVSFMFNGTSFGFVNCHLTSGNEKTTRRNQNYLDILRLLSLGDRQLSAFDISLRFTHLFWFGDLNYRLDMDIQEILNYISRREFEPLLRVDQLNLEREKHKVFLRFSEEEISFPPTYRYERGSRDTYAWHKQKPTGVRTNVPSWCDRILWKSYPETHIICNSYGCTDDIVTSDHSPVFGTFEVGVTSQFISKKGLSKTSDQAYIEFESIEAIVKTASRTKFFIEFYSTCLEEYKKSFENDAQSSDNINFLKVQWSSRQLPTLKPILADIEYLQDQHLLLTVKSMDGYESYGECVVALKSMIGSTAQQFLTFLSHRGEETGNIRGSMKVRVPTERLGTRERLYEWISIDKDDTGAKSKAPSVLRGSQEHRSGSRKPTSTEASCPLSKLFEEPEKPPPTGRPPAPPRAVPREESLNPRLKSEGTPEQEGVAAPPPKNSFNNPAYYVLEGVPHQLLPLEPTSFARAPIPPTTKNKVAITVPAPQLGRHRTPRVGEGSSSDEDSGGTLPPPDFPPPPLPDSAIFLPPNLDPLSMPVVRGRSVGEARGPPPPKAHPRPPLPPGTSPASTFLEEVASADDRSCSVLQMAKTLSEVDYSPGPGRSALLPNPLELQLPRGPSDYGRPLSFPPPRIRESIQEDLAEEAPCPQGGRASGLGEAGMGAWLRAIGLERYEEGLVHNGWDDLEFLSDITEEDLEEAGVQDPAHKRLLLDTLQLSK

Mus musculus [6] = test: Decrease in glucose-6-phosphatase gene expression in db/db mouse liver at 300 mg/kg, po bid for 12 to 13 days by real time RT-PCR analysis; format: functional, organism-based; design: dose 300 mg/kg
How it was run: (§1)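 db/db mice dosed orally twice daily with 300 mg/kg or vehicle for 12-13 days, then fasted overnight and liver removed. Gluconeogenic gene mRNA measured by SYBR-green real-time PCR and expressed as fold change versus vehicle. Mean ± SE, n=7-8; ANOVA with Bonferroni test.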

Mus musculus [7] = test: Toxicity in db/db mouse assessed as liver weight at 300 mg/kg, po bid for 12 to 13 days measured on day 12 to 13 (reference value: 1.57 +/-0.04 gms); format: organism-based; design: dose 300 mg/kg, route oral; conditions: in vivo
Mus musculus [8] = test: Toxicity in C57BL/6J mouse assessed as body weight at 300 mg/kg, po bid for 12 to 13 days measured on day 10 (reference value: 23.2 +/-0.4 gms); format: organism-based; design: dose 300 mg/kg, route oral; conditions: in vivo
Mus musculus [9] = test: Decrease in PEPCK gene expression in db/db mouse liver at 300 mg/kg, po bid for 12 to 13 days by real time RT-PCR analysis; format: functional, organism-based; design: dose 300 mg/kg; how it was run: as §1
Mus musculus [10] = test: Antidiabetic activity in db/db mouse assessed as fasting plasma glucose level at 300 mg/kg, po bid for 12 to 13 days measured on day 12 to 13 (reference value: 106 +/-6 mg/dl); format: functional

For `C[C@H](NC(=O)c1sccc1OCc1ccc(Cl)cc1)c1ccccc1`, the Activity (Mus musculus [1]) was 6.5 g/day, the inhibition (Mus musculus [2]) was “Active” and the Activity (Mus musculus [3]) was 40.1 g. For the same molecule, the Activity (Mus musculus [4]) was 1.75 g, the fold change (FC) [5] was 1.5 and the inhibition (Mus musculus [6]) was “Active”. For the same molecule, the Activity (Mus musculus [7]) was 1.8 g, the Activity (Mus musculus [8]) was 23 g and the inhibition (Mus musculus [9]) was “Active”. It also gave an Activity (Mus musculus [10]) of 77 mg/dL.

`O=C(Cc1c(F)cccc1F)Nc1cc(OCc2ccc(Cl)cc2)ccn1` was tested, and the Activity (Mus musculus [1]) was 5.34 g/day, the inhibition (Mus musculus [2]) was “Active” and the Activity (Mus musculus [3]) was 39.4 g. For the same molecule, the Activity (Mus musculus [4]) was 1.86 g, the fold change (FC) [5] was 2.2 and the inhibition (Mus musculus [6]) was “Active”. The Activity (Mus musculus [7]) was 1.67 g, the Activity (Mus musculus [8]) was 23.4 g and the inhibition (Mus musculus [9]) was “Active”. For the same molecule, the Activity (Mus musculus [10]) was 83 mg/dL.
